Assay results from ChEMBL document CHEMBL1127451, “Benzoselenazolinone derivatives designed to be glutathione peroxidase mimetics feature inhibition of cyclooxygenase/5-lipoxygenase pathways and anti-inflammatory activity” (1994).

What was measured:
Assay type in all cases: functional
[1] = tested on: Rattus norvegicus; assay: Tested for acute anti-inflammatory activity of the antirat serum-induced edema in rats at dose of 0.1 mg/kg at time interval- 2 hr
Outline: (§1)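 Oral dosing of fasted Wistar rats (200–240 g, six per group) with drug in 0.5 mL 2% gelatin; 1 h later 0.1 mL rabbit antirat serum given by subplantar injection into hind paw.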

[2] = tested on: Rattus norvegicus; assay: Tested for acute anti-inflammatory activity of carrageenan-induced foot edema in rats at dose of 0.1 mg/kg at time interval- 0.5 hr
Outline: (§2)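 Fasted male-unspecified Wistar rats (200–240 g), groups of six, dosed orally with drug in 0.5 mL 2% gelatin; 1 h later 0.1 mL carrageenan (2% in […]) injected subplantar into hind paw. Paw volume by water plethysmometer at 0, 0.5, 1, 2, 3, 4 h; mean swelling versus vehicle-treated group expressed as percent inhibition.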

[3] = tested on: Rattus norvegicus; assay: Tested for acute anti-inflammatory activity of carrageenan-induced foot edema in rats at dose of 0.1 mg/kg at time interval- 1 hr; outline: as §2
[4] = tested on: Rattus norvegicus; assay: Tested for acute anti-inflammatory activity of carrageenan-induced foot edema in rats at dose of 0.1 mg/kg at time interval- 2 hr; outline: as §2
[5] = tested on: Rattus norvegicus; assay: Tested for acute anti-inflammatory activity of carrageenan-induced foot edema in rats at dose of 0.1 mg/kg at time interval- 3h; outline: as §2
[6] = tested on: Rattus norvegicus; assay: Tested for acute anti-inflammatory activity of carrageenan-induced foot edema in rats at dose of 0.1 mg/kg at time interval- 4 hr; outline: as §2
[7] = tested on: Rattus norvegicus; assay: Tested for acute anti-inflammatory activity of carrageenan-induced foot edema in rats at dose of 10 mg/kg at time interval- 0.5 hr; outline: as §2
[8] = tested on: Rattus norvegicus; assay: Tested for acute anti-inflammatory activity of carrageenan-induced foot edema in rats at dose of 10 mg/kg at time interval- 1 hr; outline: as §2
[9] = tested on: Rattus norvegicus; assay: Tested for acute anti-inflammatory activity of carrageenan-induced foot edema in rats at dose of 10 mg/kg at time interval- 2 hr; outline: as §2
[10] = tested on: Rattus norvegicus; assay: Tested for acute anti-inflammatory activity of carrageenan-induced foot edema in rats at dose of 10 mg/kg at time interval- 3h; outline: as §2
[11] = tested on: Rattus norvegicus; assay: Tested for acute anti-inflammatory activity of carrageenan-induced foot edema in rats at dose of 10 mg/kg at time interval- 4 hr; outline: as §2
[12] = tested on: Rattus norvegicus; assay: Tested for acute anti-inflammatory activity of carrageenan-induced foot edema in rats at dose of 1 mg/kg at time interval- 0.5 hr; outline: as §2
[13] = tested on: Rattus norvegicus; assay: Tested for acute anti-inflammatory activity of carrageenan-induced foot edema in rats at dose of 1 mg/kg at time interval- 1 hr; outline: as §2
[14] = tested on: Rattus norvegicus; assay: Tested for acute anti-inflammatory activity of carrageenan-induced foot edema in rats at dose of 1 mg/kg at time interval- 2 hr; outline: as §2
[15] = tested on: Rattus norvegicus; assay: Tested for acute anti-inflammatory activity of carrageenan-induced foot edema in rats at dose of 1 mg/kg at time interval- 3h; outline: as §2
[16] = tested on: Rattus norvegicus; assay: Tested for acute anti-inflammatory activity of carrageenan-induced foot edema in rats at dose of 1 mg/kg at time interval- 4 hr; outline: as §2
[17] = tested on: Rattus norvegicus; assay: Tested for acute anti-inflammatory activity of the antirat serum-induced edema at dose of 1 mg/kg at time interval- 3h; outline: as §1
[18] = tested on: Rattus norvegicus; assay: Tested for acute anti-inflammatory activity of the antirat serum-induced edema in rats at dose of 0.1 mg/kg at time interval- 0.5 hr; outline: as §1
[19] = tested on: Rattus norvegicus; assay: Tested for acute anti-inflammatory activity of the antirat serum-induced edema in rats at dose of 0.1 mg/kg at time interval- 3h; outline: as §1
[20] = tested on: Rattus norvegicus; assay: Tested for acute anti-inflammatory activity of the antirat serum-induced edema in rats at dose of 0.1 mg/kg at time interval- 4 hr; outline: as §1
[21] = tested on: Rattus norvegicus; assay: Tested for acute anti-inflammatory activity of the antirat serum-induced edema in rats at dose of 10 mg/kg at time interval- 0.5 hr; outline: as §1
[22] = tested on: Rattus norvegicus; assay: Tested for acute anti-inflammatory activity of the antirat serum-induced edema in rats at dose of 10 mg/kg at time interval- 1 hr; outline: as §1
[23] = tested on: Rattus norvegicus; assay: Tested for acute anti-inflammatory activity of the antirat serum-induced edema in rats at dose of 10 mg/kg at time interval- 3h; outline: as §1
[24] = tested on: Rattus norvegicus; assay: Tested for acute anti-inflammatory activity of the antirat serum-induced edema in rats at dose of 10 mg/kg at time interval- 4 hr; outline: as §1
[25] = tested on: Rattus norvegicus; assay: Tested for acute anti-inflammatory activity of the antirat serum-induced edema in rats at dose of 1 mg/kg at time interval- 0.5 hr; outline: as §1
[26] = tested on: Rattus norvegicus; assay: Tested for acute anti-inflammatory activity of the antirat serum-induced edema in rats at dose of 1 mg/kg at time interval- 1 hr; outline: as §1
[27] = tested on: Rattus norvegicus; assay: Tested for acute anti-inflammatory activity of the antirat serum-induced edema in rats at dose of 1 mg/kg at time interval- 2 hr; outline: as §1
[28] = tested on: Rattus norvegicus; assay: Tested for acute anti-inflammatory activity of the antirat serum-induced edema in rats at dose of 1 mg/kg at time interval- 4 hr; outline: as §1
[29] = tested on: Rattus norvegicus; assay: Tested for acute anti-inflammatory activity of the antirat serum-induced edema in rats at dose of 0.1 mg/kg at time interval- 1 hr; outline: as §1
[30] = tested on: Rattus norvegicus; assay: Tested for acute anti-inflammatory activity of the antirat serum-induced edema in rats at dose of 10 mg/kg at time interval- 2 hr; outline: as §1

COc1ccc2c(c1)c(CC(=O)O)c(C)n2C(=O)c1ccc(Cl)cc1 [INDOMETHACIN]
inhibition in vivo at 0.1 mg/kg [1]: 4.4% | inhibition in vivo at 0.1 mg/kg [2]: -124% | inhibition in vivo at 0.1 mg/kg [3]: 11.3% | inhibition in vivo at 0.1 mg/kg [4]: 1.7% | inhibition in vivo at 0.1 mg/kg [5]: 4% | inhibition in vivo at 0.1 mg/kg [6]: -1.7% | inhibition in vivo at 10 mg/kg [7]: -57.1% | inhibition in vivo at 10 mg/kg [8]: 26.2% | inhibition in vivo at 10 mg/kg [9]: 55.5% | inhibition in vivo at 10 mg/kg [10]: 68.7% | inhibition in vivo at 10 mg/kg [11]: 65.2% | inhibition in vivo at 1 mg/kg [12]: -22.2% | inhibition in vivo at 1 mg/kg [13]: 41.8% | inhibition in vivo at 1 mg/kg [14]: 40.2% | inhibition in vivo at 1 mg/kg [15]: 40% | inhibition in vivo at 1 mg/kg [16]: 29.5% | inhibition in vivo at 1 mg/kg [17]: 1.6% | inhibition in vivo at 0.1 mg/kg [18]: -28.3% | inhibition in vivo at 0.1 mg/kg [19]: 4.4% | inhibition in vivo at 0.1 mg/kg [20]: 16.9% | inhibition in vivo at 10 mg/kg [21]: -21.2% | inhibition in vivo at 10 mg/kg [22]: -1.5% | inhibition in vivo at 10 mg/kg [23]: 25.5% | inhibition in vivo at 10 mg/kg [24]: 24.5% | inhibition in vivo at 1 mg/kg [25]: -8.1% | inhibition in vivo at 1 mg/kg [26]: -3% | inhibition in vivo at 1 mg/kg [27]: 10% | inhibition in vivo at 1 mg/kg [28]: 7.5% | inhibition in vivo at 0.1 mg/kg [29]: -7.9% | inhibition in vivo at 10 mg/kg [30]: 22.5%
